Source: PubChem BioAssay (several laboratories)
dFosB act: mouse delta FosB homodimer activation. purified delta FosB, TAMRA-CDK5 oligo fluorescence polarization; percent of positive-control signal above neutral wells. P13346. hit rate 0.99% among 340,000. activation, % at 25 µM. AID 493131;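 active means mean activation above about 17%, with every replicate also reaching it, limit read from the data, passing the limit was not always enough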
HTR2A ag: mouse HTR2A agonism via beta-arrestin recruitment; P35363; CHO-K1 mHTR2A beta-arrestin complementation, luminescence; percent of 30 µM serotonin response; activation, % at 7.6 µM; hit rate 0.66% among 360,000; AID 624169;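 active means activation above a run cutoff, the mean activation of all tested compounds plus 3 SD, cut at about 14% in these data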
Target sequence (P35363 whole entry, looked up): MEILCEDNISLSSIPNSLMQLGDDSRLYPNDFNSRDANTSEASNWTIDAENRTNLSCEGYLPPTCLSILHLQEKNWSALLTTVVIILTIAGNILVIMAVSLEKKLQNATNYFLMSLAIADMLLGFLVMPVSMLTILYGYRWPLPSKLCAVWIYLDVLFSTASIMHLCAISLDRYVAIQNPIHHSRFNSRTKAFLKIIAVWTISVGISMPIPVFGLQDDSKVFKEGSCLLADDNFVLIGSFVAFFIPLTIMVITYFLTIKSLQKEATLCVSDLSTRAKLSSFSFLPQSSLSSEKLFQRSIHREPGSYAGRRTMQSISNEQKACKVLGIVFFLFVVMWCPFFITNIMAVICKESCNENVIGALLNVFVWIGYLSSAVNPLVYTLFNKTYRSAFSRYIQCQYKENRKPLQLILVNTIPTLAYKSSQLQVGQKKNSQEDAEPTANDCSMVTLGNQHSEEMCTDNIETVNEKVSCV
VIM-2 inh: blocks Pseudomonas aeruginosa VIM-2 metallo-beta-lactamase; hit rate 0.89% among 290,000; inhibition, % at 5.6 µM; purified VIM-2, nitrocefin hydrolysis, epi-absorbance fluorescence;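 active means inhibition above the mean of all tested compounds plus 3 SD, cutoff set per screening run, cut at about 7.5% in these data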;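 further: red hydrolysis product quenches plate fluorescence so inhibitors raise well fluorescence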
IMP-1 inhibitor: blocks Pseudomonas aeruginosa IMP-1 metallo-beta-lactamase; hit rate 0.45% among 290,000; inhibition, % at 5.6 µM; purified IMP-1, nitrocefin hydrolysis, epi-absorbance fluorescence;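 active means inhibition above the mean plus 3 SD of all compounds in the same screening run, cut at about 4.5% in these data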
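Assay system: purified recombinant IMP-1 beta-lactamase. Input: IMP-1 0.2 nM before substrate addition. Buffer or medium: Zinc- and detergent-supplemented HEPES buffer, pH 7.1. Schedule: 25 °C, 15 min preincubation, 25 min reaction. Signal: Epi-absorbance fluorescence, 480 nm excitation, 530 nm emission. Evaluation: percent inhibition from optical density relative to buffer-blank wells.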
Hits are given with their value; 0 = inactive; - = not tested or not shown. Compounds with a hit are over-represented: about 2.5% of the library has one in this group of screens.

SMILES | dFosB act | HTR2A ag | VIM-2 inh | IMP-1 inhibitor
CCOC(=O)C1CCCN(C(=O)c2cc3c(C)nc4ccccc4c3o2)C1 (stereo not drawn) | 0 | 0 | 7.9 | 0
O=[N+]([O-])c1ccccc1N(S(=O)(=O)c1ccccc1)S(=O)(=O)c1ccccc1 | 0 | 0 | - | -
Cc1cc(NC(=O)c2ccc3c(c2)C(=O)N(C2CCCCC2)C3=O)no1 | 0 | 0 | 0 | 0
CCOc1ccccc1N1CC(C(=O)NC2CCCCCC2)CC1=O (stereo not drawn) | 0 | 0 | - | -
NC(=O)CSc1nc2sc3c(c2c2ncnn12)CCCC3 | 0 | 0 | 9.8 | 0
CC(C)(C)OC(=O)NCCCCCNC(=O)c1[nH]cnc1C(=O)Nc1ccon1 | 0 | 0 | - | -
CN(C)c1ccc(N=Nc2nc3ccccc3n2C)cc1 | 20.6 | 0 | 0 | 0
CC1CCc2sc(C(=O)OCC(=O)NCc3ccc(F)cc3)cc2C1 (stereo not drawn) | 0 | 0 | 0 | 0
Cc1cc(C(=O)N/N=C\c2cc(C(C)(C)C)ccc2O)n[nH]1 | 0 | 0 | 0 | 0
CSc1nc(C)cc(Oc2ccc(=O)n(C)n2)n1 | 0 | 0 | 0 | 0
CCCN(CCC)C1=CC(=[N+]2CCCC2)CC(C)(C)C1 | 0 | 0 | 0 | 0
NC(CC(=O)OC1CCCCC1)C(=O)OC1CCCCC1 (stereo not drawn) | 0 | 0 | 0 | 5.4
Cc1ccccc1NC(=O)Cc1nc(COC(=O)c2ncc(Cl)c(Cl)c2Cl)cs1 | 0 | 0 | - | -
CC(C)NC1CCC(Nc2ccnc3cc(Cl)ccc23)CC1 (stereo not drawn) | 17.5 | 0 | - | -
S=c1[nH]nc(-c2ccc(Cl)cc2)n1CCCN1CCOCC1 | 0 | 0 | 8.4 | 0
Cc1nc(N[C@@H](Cc2c[nH]c3ccccc23)C(=O)O)c2oc3ccccc3c2n1 | - | - | 8.8 | 0
Cc1ccccc1NC(=S)c1ccc2ccccc2n1 | 0 | 0 | 0 | 0
N/N=C/C(=N\Nc1ccc(Cl)cc1)C(=O)c1ccncc1 | 0 | 0 | 8.8 | 0
Cc1ccc(-c2ccc(SCC(=O)Nc3ccc4c(c3)OCCO4)nn2)cc1 | 0 | 0 | 0 | 0
COc1cc2cc(C(=O)N(C)C3CCS(=O)(=O)C3)[nH]c2cc1OC (stereo not drawn) | 0 | 0 | 8.1 | 0
CCCCc1cc(=O)oc2cc(C)cc(OCC(=O)NCCN3CCOCC3)c12 | 0 | 0 | 0 | 0
Cc1ccc2c(c1)c(N=Nc1cccc(C(=O)O)c1)c(O)n2C | 0 | 0 | 0 | 0
O=C1OC(c2ccccc2)=CC1=Cc1ccccc1O | - | 0 | - | -
COc1ccc(Cl)cc1C(=O)OCC(=O)NC(=O)c1cccn1C | 0 | 0 | 11.3 | 0
O=C(NCCCNC(=O)c1c(Cl)cccc1Cl)c1c(Cl)cccc1Cl | 0 | 0 | - | -
SMILES | dFosB act | HTR2A ag | VIM-2 inh | IMP-1 inhibitor
COC(=O)c1c(C(=O)OC)c2cc(C)ccn2c1Cl | 0 | 0 | 8.1 | 0
O=C1/C(=C/c2cccs2)SC(=S)N1NS(=O)(=O)c1ccccc1 | 0 | 0 | 0 | 9.0
COc1ccccc1C#Cc1ccc2c(=O)c3ccccc3n(C)c2c1 | 0 | 0 | 0 | 6.8
COc1ccc(OC)c(NC(=O)C2C3CCC(C3=C(C)C)C2C(=O)O)c1 (stereo not drawn) | 0 | 0 | 8.8 | 0
NC1=NC(c2cn(-c3ccccc3)nc2-c2cccs2)n2c(nc3ccccc32)N1 (stereo not drawn) | 36.8 | 0 | 0 | 4.9
O=[N+]([O-])c1ccc(/C=C/C2=NN(c3ccccc3)C(c3ccco3)C2)o1 (stereo not drawn) | 0 | 0 | 0 | 5.5
Cc1c(NC(=O)c2c(N)sc3c2CCCC3)c(=O)n(-c2ccccc2)n1C | 0 | 0 | 0 | 0
CCCCCCn1cc(CN2CC(N3CCSCC3)CS2(=O)=O)nn1 (stereo not drawn) | - | 0 | - | -
Oc1ccc(/C=N/Nc2ccnc3cc(Cl)ccc23)cc1O | 108.6 | 0 | 0 | 0
C#CCOCCOCCOCCNc1nc(N2CCN(C(=O)[C@H](CCC(=O)O)n3cc(C(N)Cc4ccc(O)cc4)nn3)CC2)nc(N2CCN(C(=O)[C@H](CCC(=O)O)n3cc(C(N)[C@H](C)CC)nn3)CC2)n1 (stereo partly drawn) | 0 | 0 | 0 | 5.2
COc1ccc(-c2cc(=O)oc3cc(O)ccc23)cc1 | 0 | 0 | 8.6 | 0
CNc1nc(OC)nc(N(C#N)CN2C(=O)c3ccccc3S2(=O)=O)n1 | 0 | 0 | 0 | 9.4
CC1(c2ccc(Cl)cc2Cl)NC(=O)N(CC(=O)NCCC2=CCCCC2)C1=O (stereo not drawn) | - | 0 | - | -
C#CCOCCOCCOCCNc1nc(N2CCN(C(=O)[C@H](CCCCN)n3cc([C@@H](N)C(C)CC)nn3)CC2)nc(N2CCN(C(=O)[C@H](Cc3cc4ccccc4[nH]3)n3cc([C@@H](N)CC(C)C)nn3)CC2)n1 (stereo partly drawn) | 34.4 | 0 | 0 | 0
COCCNC(=O)C1(C)CCCN(C(=O)c2cccc(C(F)(F)F)c2)C1 (stereo not drawn) | - | 0 | - | -
COc1ccccc1CNC(=O)CN(c1ccc(C)cc1)S(=O)(=O)c1c(C)n[nH]c1C | 0 | 0 | 0 | 0
Cc1[nH]c2ccccc2c1C(=O)CSC(=S)N1CCN(C)CC1 | 0 | 0 | 12.1 | 0
COC1(OC)C=CC(=O)C=C1NC(=O)c1ccccc1OC(C)=O | 0 | 0 | - | -
O=S1(=O)N=C(Nc2ccc(N3CCOCC3)cc2)c2ccccc21 | 0 | 0 | 0 | 0
O=C(NNC(=O)c1nn(-c2ccc(F)cc2)ccc1=O)c1ccccc1Cl | 0 | 0 | 0 | 8.4
O=C1NC(CCc2ccccc2)C(=O)N1CCOc1cccc(Br)c1 (stereo not drawn) | 0 | 0 | 0 | 0
CCCOC(=O)c1cc(=O)[nH]c2ccccc12 | 0 | 0 | 0 | 4.5
Cc1nc2ccccc2c2oc(C(=O)N3CC(C)CC(C)C3)cc12 (stereo not drawn) | 0 | 0 | 9.8 | 0
CN1CCC2(CC1)Nc1nc(SCc3ccc(Cl)cc3)nn1C1=C2CN(C)CC1 | 0 | 0 | 9.5 | 0
COc1ccc(C2c3[nH]c4ccccc4c3CCN2C(=O)Cc2nonc2C)c(F)c1 (stereo not drawn) | 0 | 0 | 0 | 0
Cc1c(C(=O)OCC(=O)NC2CC2)oc2ccc(Br)cc12 | 0 | 0 | - | -
Cc1cc(C)nc(N(C#N)CN2C(=O)c3ccccc3S2(=O)=O)n1 | 0 | 0 | 0 | 8.8
